The list is not random: actives were taken first. Their share in the collection is about 2.3%.
OXTR agonist – activates the human oxytocin receptor; P30559; CHO-OTR cells, Fluo-8 calcium fluorescence; normalized: DMSO 0%, oxytocin 100%; activation, % at 3 µM; 0.32% of 320,000 active; AID 2435;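 active = activation above the mean of all tested compounds plus 3 SD, cutoff set per screening run, cut at about 20% in these data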;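 also: peak over basal fluorescence ratio from a 100 s FLIPR kinetic read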
TAAR1 ag – human TAAR1 agonism. Q96RJ0. CHO RD-HGA16 TAAR1, Fluo-8 calcium fluorescence; vehicle wells 0%, saturating PEA agonist 100%. activation, % at 3 µM. 0.99% of 360,000 active;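 active = activation above the mean activation of all test compounds in the run plus 3 SD, cut at about 38% in these data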
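Repeats: no replicates (n 1) | Material: CHO-derived RD-HGA16 cells with stable Gα16 and human TAAR1 | Technique: Kinetic Fluo-8 calcium fluorescence | Schedule: 17-24 h seeding, 75 min 37 °C dye, 30 min RT | Evaluation: % activation from peak over basal fluorescence ratio, DMSO-to-PEA scaled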
OXTR potentiate – potentiates the human oxytocin receptor response. P30559. CHO-OTR cells, Fluo-8 calcium fluorescence, potentiator mode; 0% = oxytocin EC15, 100% = EC100. activation, % at 3 µM. 0.061% of 320,000 active;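 active = activation above that plate's cutoff, the mean activation of tested compounds plus 3 SD, cut at about 6.6% in these data, passing the limit was not always enough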
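Replication – single well per compound, singlicate · Assay system – CHO cell line stably expressing human OTR · Timing – 6 min pre-incubation, 100 s read · Measure – normalized max/min fluorescence ratio, % activation · Doses – 3.0 µM, one dose · Detection – Fluo-8 calcium dye fluorescence · Probe or stimulus – oxytocin near EC15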
V1aR counter – V1a receptor agonism, counter-screen for OXTR agonists; 0.25% of 320,000 active; activation, % at 3 µM; CHO-V1R cells, Fluo-8 calcium fluorescence, agonist mode; 0% DMSO, 100% 3 nM vasopressin; P37288; AID 2797;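 active = activation above the mean activation of all tested compounds plus 3 SD, per screening run, cut at about 20% in these data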;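 also: signal is peak over basal fluorescence ratio across a 100 second FLIPR read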
Target sequence (P37288 whole entry, looked up): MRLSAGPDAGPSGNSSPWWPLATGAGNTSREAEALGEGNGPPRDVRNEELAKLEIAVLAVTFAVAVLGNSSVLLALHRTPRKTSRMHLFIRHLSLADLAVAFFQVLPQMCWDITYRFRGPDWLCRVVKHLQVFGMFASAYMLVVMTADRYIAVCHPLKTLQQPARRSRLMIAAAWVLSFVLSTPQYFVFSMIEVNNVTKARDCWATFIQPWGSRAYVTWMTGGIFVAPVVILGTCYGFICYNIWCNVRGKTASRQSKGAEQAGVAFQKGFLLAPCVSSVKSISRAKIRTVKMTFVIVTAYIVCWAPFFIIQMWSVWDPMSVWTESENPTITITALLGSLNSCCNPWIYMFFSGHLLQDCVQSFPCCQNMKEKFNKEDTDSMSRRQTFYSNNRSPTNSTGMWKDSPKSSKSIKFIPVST
TAAR1 antag – antagonists of human TAAR1. CHO RD-HGA16 TAAR1, Fluo-8 calcium fluorescence, antagonist. AID 624466. inhibition, % at 3 µM. 1.5% of 360,000 active. Q96RJ0;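 active = inhibition above a per-plate cutoff, the mean inhibition of test compounds on that plate plus 3 SD, cut at about 49% in these data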
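Assay system: CHO-derived RD-HGA16 cells stably expressing human TAAR1 plus Gα16. Timing: 140 s kinetic read after compound, 140 s after agonist. Technique: kinetic Fluo-8 calcium fluorescence measurement. Measure: % inhibition of agonist calcium response.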
TAAR1 nonsel count – nonselective antagonist in TAAR1 antagonist counter-screen; shares compounds with TAAR1 antag; counterscreen cell line, calcium fluorescence, antagonist mode; inhibition, % at 3 µM; 77% of 2,400 active; in the data active = inhibition above about 22%;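 also: CHO-Ga16 host cells stimulated with ATP at an EC80 level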
TAAR1 antag conf – confirmation of human TAAR1 antagonists; shares compounds with TAAR1 antag; TAAR1-expressing cells, fluorescence antagonist read-out; inhibition, % at 3 µM; 40% of 2,400 active; AID 651785; in the data active = inhibition above about 49%;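 also: CHO-Ga16 host cells challenged with agonist PEA near its EC80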
Ga16 ag counter – nonselective Ga16 agonist in TAAR1 antagonist counter-screen | shares compounds with TAAR1 antag | Ga16-expressing cells, calcium fluorescence, agonist counterscreen | activation, % at 3 µM | 18% of 2,400 active | AID 651953; in the data active = activation above about 12%
TAAR1 ag counter – counter-screen for human TAAR1 antagonists: TAAR1 agonists; shares compounds with TAAR1 antag; hTAAR1 cell line, fluorescence activation, agonist mode; activation, % at 3 µM; 2% of 2,400 active; in the data active = activation above about 37%;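 also: CHO cells stably expressing TAAR1 with calcium dye readout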
Large screens that a line does not name were inactive (follow-up assays come after a bar, where shown).

CCCCCCCCN1C(=O)[C@H](CC(=O)NCCCC)C[C@@]2(C(=O)OCC)CCCC=C12	none (no result: OXTR agonist, OXTR potentiate, V1aR counter)
C[C@@H]1ON(C)[C@H]2C[C@H]3c4[nH]c5c(-c6ccc7c(c6)OCO7)cccc5c4CCN3C(=O)[C@@H]12	TAAR1 antag 62 (no result: OXTR agonist, OXTR potentiate, V1aR counter) | TAAR1 nonsel count 27 | TAAR1 antag conf inactive | Ga16 ag counter inactive | TAAR1 ag counter inactive
Cc1ccc(CSc2ccc3nnc(-c4ccccn4)n3n2)cc1	TAAR1 antag 61 | TAAR1 nonsel count 25 | TAAR1 antag conf inactive | Ga16 ag counter inactive | TAAR1 ag counter inactive
Cc1cc(NCCO)nc(-n2nc(C)cc2C)n1	TAAR1 antag 57 | TAAR1 nonsel count inactive | TAAR1 antag conf inactive | Ga16 ag counter inactive | TAAR1 ag counter inactive
CC(C)N(Cc1nccn1C)C(=O)c1ccc(OC2CCN(C(=O)C3CC3)CC2)cc1	none
CC(=O)Nc1ccc(NS(C)(=O)=O)cc1	none
COc1ccc(S(=O)(=O)N2CCCCCC2)cc1C(=O)OCc1cccc(OC)c1OC	TAAR1 antag 58 | TAAR1 nonsel count 22 | TAAR1 antag conf inactive | Ga16 ag counter inactive | TAAR1 ag counter inactive
NC(Cc1ccccc1)c1csc(Nc2nncc3ccccc23)n1 (stereo not given)	none (no result: OXTR agonist, OXTR potentiate, V1aR counter)
Cc1cccc(NC(=O)c2nc[nH]c2C(=O)NCCCNC(=O)c2[nH]cnc2C(=O)Nc2cccc(C)c2)c1	none
O=[N+]([O-])c1cc(Cl)c(O)c2ncccc12	none (no result: OXTR agonist, OXTR potentiate, V1aR counter)
COc1cc(-c2cc(C(=O)NCc3ccco3)c3ccccc3n2)cc(OC)c1OC	TAAR1 antag 57.5 | TAAR1 nonsel count 22.8 | TAAR1 antag conf inactive | Ga16 ag counter inactive | TAAR1 ag counter inactive
CCOc1ccc2nc(NC(=O)CS(=O)(=O)c3ccc(C)cc3)sc2c1	TAAR1 antag 55 | TAAR1 nonsel count inactive | TAAR1 antag conf inactive | Ga16 ag counter inactive | TAAR1 ag counter inactive
CC(=O)N1CCN(c2ccccc2NC(=O)c2ccc(-c3cccc([N+](=O)[O-])c3)o2)CC1	TAAR1 antag 66.4 | TAAR1 nonsel count 27.5 | TAAR1 antag conf 49.2 | Ga16 ag counter inactive | TAAR1 ag counter inactive
CSc1ccccc1OCc1cc(C(=O)NCc2cnc(C)cn2)no1	none
COCCNC(=S)N(C)[C@H]1C[C@H]2c3[nH]c4c(-c5ccc6c(c5)OCO6)cccc4c3CCN2C(=O)[C@H]1[C@H](C)O	TAAR1 antag 62 (no result: OXTR agonist, OXTR potentiate, V1aR counter) | TAAR1 nonsel count 29 | TAAR1 antag conf inactive | Ga16 ag counter inactive | TAAR1 ag counter inactive
CC1=NN(C(N)=S)C(=O)C1N=Nc1c(C)cc(C)cc1C (stereo not given)	none
O=c1cc(Nc2ccc3c(c2)OCCO3)[nH]c(=O)n1-c1ccc(Br)cc1	none
CCCCN(C)C(=O)C(Cc1ccccc1)NS(=O)(=O)c1ccc2c(c1)c(=O)n(C)c(=O)n2C (stereo not given)	TAAR1 antag 67 | TAAR1 nonsel count 31 | TAAR1 antag conf inactive | Ga16 ag counter inactive | TAAR1 ag counter inactive
CC(C)c1ccc(CC(NC(=O)c2ccccc2)C(=O)NCC(=O)O)cc1 (stereo not given)	none
O=[N+]([O-])c1ccc(/C=N/Nc2ccc3ccccc3c2)o1	TAAR1 antag 76 | TAAR1 nonsel count 52 | TAAR1 antag conf 65 | Ga16 ag counter 19 | TAAR1 ag counter inactive
O=C(CCc1nc2ccccc2c(=O)[nH]1)N1CCN(S(=O)(=O)c2ccc(Cl)c(C(F)(F)F)c2)CC1	TAAR1 antag 62 | TAAR1 nonsel count 39 | TAAR1 antag conf 50 | Ga16 ag counter 16 | TAAR1 ag counter inactive

High-throughput results (PubChem)
